High-throughput results as filed in PubChem BioAssay.
Compounds with a hit are over-represented: about 1.2% of the library has one in this group of screens.
proCasp7 act = counter-screen: procaspase-7 (human) activation; P55210; recombinant procaspase-7, Ac-DEVD-pNA absorbance 405 nm; D23A/D198A/D206A triple mutant, cannot self-cleave; scale: DMSO 0, 5 µM enzyme 100; activation, % at 8.5 µM; 330,000 compounds, 0.093% hits; AID 463210;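 active = percent activation above the screen-wide mean plus 3 SD, cut at about 25% in these data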
Target sequence (P55210 whole entry D23A/D198A/D206A): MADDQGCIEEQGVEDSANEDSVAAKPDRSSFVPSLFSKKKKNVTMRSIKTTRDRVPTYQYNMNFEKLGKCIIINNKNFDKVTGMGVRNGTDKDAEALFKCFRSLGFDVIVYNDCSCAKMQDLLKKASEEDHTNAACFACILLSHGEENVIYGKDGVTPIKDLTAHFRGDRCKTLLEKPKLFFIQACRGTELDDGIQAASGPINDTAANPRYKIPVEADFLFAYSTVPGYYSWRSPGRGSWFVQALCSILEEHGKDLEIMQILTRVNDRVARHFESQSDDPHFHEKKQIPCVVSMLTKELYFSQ
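buffer or medium = Zinc-free HEPES/NaCl buffer, pH 7.4 | material = Procaspase-7 triple mutant (PC-7 D3A) | input = 2 µM procaspase-7 mutant as dispensed | signal = Epi-absorbance of released pNA at 405 nm, two timepoints | timing = 1 h preincubation, 2 h reaction | replicates = singlicate compound testing | evaluation = % activation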
PP5 primary = blocks human protein phosphatase 5 activity. purified PP5c, OMFP substrate fluorescence. inhibition, % at 6.7 µM. 320,000 compounds, 0.18% hits;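 active = inhibition above the campaign's mean inhibition across all tested compounds plus 3 SD, cut at about 9.5% in these data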;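 note: 0% = DMSO only and 100% = 100 µM cantharidin control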
procasp3 activ = activators of human procaspase-3. 330,000 compounds, 0.11% hits. P42574. recombinant procaspase-3 D3A, Ac-DEVD-pNA absorbance 405 nm. activation, % at 8.5 µM;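 active = activation above the mean of all tested compounds plus 3 SD, cut at about 21% in these data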;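 note: 0% = DMSO alone and 100% = DMSO wells spiked with extra 5 µM PC-3 D3A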
Target sequence (P42574 whole entry D9A/D28A/D175A): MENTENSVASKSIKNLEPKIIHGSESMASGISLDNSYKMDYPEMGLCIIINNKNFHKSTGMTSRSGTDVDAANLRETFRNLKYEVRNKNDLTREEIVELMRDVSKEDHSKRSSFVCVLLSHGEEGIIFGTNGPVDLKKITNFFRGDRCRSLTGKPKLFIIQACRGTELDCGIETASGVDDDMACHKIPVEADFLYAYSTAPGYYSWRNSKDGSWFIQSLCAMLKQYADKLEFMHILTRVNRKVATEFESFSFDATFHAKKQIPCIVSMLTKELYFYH
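Assay system – Procaspase-3 D3A mutant · Benchmarks – DMSO low control, extra-enzyme high control · Technique – 405 nm absorbance of p-nitroaniline, reads at 0 and 120 min · Doses – 8.5 µM nominal · Measure – % activation between DMSO and enzyme-spiked controls · Also added – Ac-DEVD-pNA chromogenic peptide substrate · Schedule – 1 h compound preincubation, 2 h substrate hydrolysis at 25 °C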
PP1 counter = PP1-alpha (human) inhibition in PP5 counter-screen; 320,000 compounds, 0.9% hits; inhibition, % at 6.7 µM; purified PP1alpha, OMFP fluorescence; P62136;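 active = inhibition above the mean inhibition of all tested compounds plus 3 SD, computed separately for each screening campaign, cut at about 15% in these data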
Starred values were filed as active, the others as inactive.

Screening COc1cc2ccccc2cc1C(=O)Nc1ccc(Cc2ccncc2)cc1 returned proCasp7 act -5, PP5 primary 6, procasp3 activ -2 and PP1 counter 16*.
For COc1cc(OC)cc(-c2c(-c3cccs3)c3cc(-c4ccc5[nH]ccc5c4)ccc3n2C)c1 the results were proCasp7 act 8, PP5 primary 0, procasp3 activ 3 and PP1 counter -10.
Screening N#Cc1cc(Oc2cccc3cccnc23)c(-n2nnc3ccccc32)cc1C#N returned proCasp7 act -8, PP5 primary 6, procasp3 activ -7 and PP1 counter 16*.
`CC1=C(C#N)c2nc(N)c(C#N)c(C)c2/C1=C\c1ccc(C)cc1` gave proCasp7 act -11, PP5 primary -1, procasp3 activ -2 and PP1 counter -2.
Screening COc1ccc(-n2c(C)cc(-c3cn4cccc(C)c4n3)c2C)cc1 returned proCasp7 act 1, PP5 primary 1, procasp3 activ 1 and PP1 counter 15*.
O=C(O)CCC1c2cc3c4cc2OC2Oc5cc6c(cc51)C(CCC(=O)O)c1cc5c7cc1OC(O6)c1cc6cc(c1)Oc1cc(cc(C(=O)O)c1)Oc1cc8cc(c1)C(Oc1cc(c(cc1C5CCC(=O)O)C3CCC(=O)O)OC(O4)c1cc(cc(c1)Oc1cc(cc(C(=O)O)c1)O8)Oc1cc(cc(C(=O)O)c1)Oc1cc(cc2c1)Oc1cc(cc(C(=O)O)c1)O6)O7 (stereo unspecified) was read as proCasp7 act 3, PP5 primary 13*, procasp3 activ 4 and PP1 counter 91*.
O=C(Nc1cc(Sc2ccccn2)cc([N+](=O)[O-])c1)c1ccc([N+](=O)[O-])cc1 was read as proCasp7 act 12, PP5 primary 5, procasp3 activ 0 and PP1 counter 16*.
COc1cc(/C=N/NC(=O)/C(=C\c2ccc([N+](=O)[O-])cc2)NC(=O)c2ccccc2)cc(OC)c1O was read as proCasp7 act 7, PP5 primary 4, procasp3 activ -8 and PP1 counter 3.
`COc1ccc2c(=O)c(-c3nc(C)cs3)coc2c1` gave proCasp7 act -5, PP5 primary 0, procasp3 activ 2 and PP1 counter 1.
COc1ccc(CCNC(=O)CN2c3cccc4cccc(c34)S2(=O)=O)cc1OC was read as proCasp7 act -12, PP5 primary -3, procasp3 activ -7 and PP1 counter 3.
`COc1ccc(/C=C/C(=O)Nc2cc(C(F)(F)F)ccc2Cl)cc1OC` gave proCasp7 act 2, PP5 primary 6, procasp3 activ -7 and PP1 counter 2.
For CCOC(=O)C1(CCOC)CCN(C(C)CCc2ccc(OC)cc2)CC1 (stereo unspecified) the results were proCasp7 act -1, PP5 primary 3, procasp3 activ 4 and PP1 counter 0.
For O=C(NCc1ccccc1)c1onc(CSc2ccccc2)c1C(=O)NCC1CC1 the results were proCasp7 act 4, PP5 primary 6, procasp3 activ 7 and PP1 counter 16*.
For CCOc1ccc(OCC)c(S(=O)(=O)NCCCN2CCOCC2)c1 the results were proCasp7 act 3, PP5 primary -8, procasp3 activ 10 and PP1 counter -3.
`O=S(=O)(O)c1cccc2cccc(Nc3ccccc3)c12` gave proCasp7 act -1, PP5 primary 0, procasp3 activ 7 and PP1 counter 3.
Screening O=C(C[n+]1cc(-c2ccc(F)cc2)n2c1CCC2)Nc1nc(-c2ccc(F)cc2)cs1 returned proCasp7 act 1, PP5 primary 4, procasp3 activ 2 and PP1 counter 13.
Screening COc1ccccc1/C=N/NC(=O)c1ccc(CN2C(=O)c3cccc4cccc2c34)cc1 returned proCasp7 act 3, PP5 primary 1, procasp3 activ -3 and PP1 counter 16*.
For Cc1cc(C(=O)O)ccc1-n1c(C)ccc1C the results were proCasp7 act -8, PP5 primary 4, procasp3 activ -5 and PP1 counter 27*.
Fc1cccc(/C=N/Nc2nc3ccccc3[nH]2)c1 was read as proCasp7 act 8, PP5 primary 2, procasp3 activ -6 and PP1 counter 1.
Screening Cc1cc(C)c(C(=O)OCC(=O)Nc2cccc(S(=O)(=O)N3CCCCC3)c2)c(C)c1 returned proCasp7 act 9, PP5 primary 3, procasp3 activ 5 and PP1 counter 0.
`O=c1cc(CSc2nnnn2-c2ccccc2)nc(Nc2ccc(F)cc2)[nH]1` gave proCasp7 act 10, PP5 primary 2, procasp3 activ -4 and PP1 counter 15*.
For COc1cccc(C(=O)NNC(=O)C(=O)Nc2ccc(C)c(Cl)c2)c1 the results were proCasp7 act 16, PP5 primary 2, procasp3 activ 8 and PP1 counter 16*.
Screening Cc1ccc(C(C)C)c(OCC(=O)NNC(=O)Cc2ccc(S(=O)(=O)N3CCOCC3)s2)c1 returned proCasp7 act -9 and procasp3 activ 1.
Screening O=C(Cc1csc(NC(=O)Nc2cccc(Cl)c2)n1)NCc1ccccn1 returned proCasp7 act 1, PP5 primary 3, procasp3 activ 0 and PP1 counter 2.
For CCCc1ccc(-c2cc(C(=O)N/N=C/c3ccc([N+](=O)[O-])o3)c3ccccc3n2)cc1 the results were proCasp7 act -1, PP5 primary 0, procasp3 activ -3 and PP1 counter 17*.
Screening OCc1ccccc1CN1CCCCCC1 returned proCasp7 act 5, PP5 primary -2, procasp3 activ -9 and PP1 counter 2.
`C/C(=N/NC(=O)CN(c1ccccc1)S(=O)(=O)c1ccccc1)c1ccccc1O` gave proCasp7 act -20, PP5 primary 1, procasp3 activ -15 and PP1 counter 3.
`COc1ccc(-n2cnc3cc(NS(=O)(=O)c4ccc(C)cc4)ccc32)cc1` gave proCasp7 act 5, PP5 primary 12*, procasp3 activ -5 and PP1 counter 0.
For CN(C)S(=O)(=O)c1cccc(-c2nn(-c3ccccc3)cc2/C=C2\SC(=S)NC2=O)c1 the results were proCasp7 act -8, PP5 primary 4, procasp3 activ 3 and PP1 counter 17*.
Cc1ccc2cc(CN(Cc3ccc(F)cc3)Cc3nnnn3C3CCCC3)c(=O)[nH]c2c1 was read as proCasp7 act 5, PP5 primary 2, procasp3 activ -1 and PP1 counter 6.
Screening COc1cccc(C2/C(=C(/O)c3ccccc3)C(=O)C(=O)N2Cc2ccco2)c1 (stereo unspecified) returned proCasp7 act 0, PP5 primary -1, procasp3 activ -4 and PP1 counter 1.
For Cc1cc(NC(=S)N(Cc2ccc(Cl)cc2)Cc2ccc(C(=O)O)cc2)ccc1Cl the results were proCasp7 act -21, PP5 primary 4, procasp3 activ 2 and PP1 counter 16*.
O=C(CNC(=O)c1ccc([N+](=O)[O-])cc1)N/N=C\c1ccc(OC(=O)c2ccccc2)cc1 was read as proCasp7 act -1, PP5 primary -1, procasp3 activ 1 and PP1 counter 16*.
